In ChEMBL document CHEMBL4004832, “Synthesis, surfactant properties and antimicrobial activities of methyl glycopyranoside ethers” (2017):
≈ marks a conversion by molar mass, not a printed value.

What was measured:
[1] = Surfactant property of the compound in water assessed as critical micelle concentration or minimal hydrotropic concentration by platinum rod based tensiometric method
In short: (§1)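 Surface tension of aqueous solutions was measured by a rod method based on the Wilhelmy plate. Water was progressively concentrated with a stock surfactant solution at constant volume. At each concentration, readings continued until stable (SD of the last 5 values 0.2 mN/m). MHC or CMC and the plateau γsat were taken from the tension vs concentration curves.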

[2] = system: Staphylococcus aureus; test: Antibacterial activity against Staphylococcus aureus ATCC 29213 after 18 hrs by broth microdilution assay; assay type: functional; conditions: ATCC 29213, 18 h
In short: (§2)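 Broth MIC testing on Gram-positive strains followed CLSI M100-S17 recommendations. […] Values are in mmol/L. Amoxicillin was the control for Listeria and Enterococcus strains and oxacillin for S. aureus strains.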

[3] = system: Escherichia coli; test: Antibacterial activity against Escherichia coli ATCC 8739 after 18 hrs by broth microdilution assay; assay type: functional; conditions: ATCC 8739, 18 h
[4] = system: Enterococcus faecalis; test: Antibacterial activity against Enterococcus faecalis ATCC 29212 after 18 hrs by broth microdilution assay; assay type: functional; conditions: ATCC 29212, 18 h; in short: as §2
[5] = system: Pseudomonas aeruginosa; test: Antibacterial activity against Pseudomonas aeruginosa ATCC 27853 after 18 hrs by broth microdilution assay; assay type: functional; conditions: ATCC 27853, 18 h
[6] = system: Listeria monocytogenes; test: Antibacterial activity against Listeria monocytogenes CIP 103575 after 18 hrs by broth microdilution assay; assay type: functional; conditions: CIP 103575, 18 h; in short: as §2
[7] = Surfactant property of the compound in aqueous solution assessed as critical micelle concentration or minimal hydrotropic concentration; in short: as §1
[8] = system: Enterococcus faecium; test: Antibacterial activity against Enterococcus faecium isolate 015205731401 after 18 hrs by broth microdilution assay; assay type: functional; conditions: isolate 015205731401, 18 h; in short: as §2
[9] = system: Enterococcus faecium; test: Antibacterial activity against Enterococcus faecium isolate 015205261801 after 18 hrs by broth microdilution assay; assay type: functional; conditions: isolate 015205261801, 18 h
In short: (§3)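 Enterococcus faecium strains (reference, clinical isolates, VanA isolate) tested by MIC following CLSI recommendations (M100-S17), with amoxicillin as control. […] Values are expressed in mmol/L.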

[10] = system: Enterococcus faecium; test: Antibacterial activity against […] Enterococcus faecium isolate 0151850763 after 18 hrs by broth microdilution assay; assay type: functional; conditions: isolate 0151850763, 18 h; in short: as §3
[11] = system: Listeria monocytogenes; test: Antibacterial activity against Listeria monocytogenes isolate 015170199001 after 18 hrs by broth microdilution assay; assay type: functional; conditions: isolate 015170199001, 18 h; in short: as §2
[12] = system: Listeria monocytogenes; test: Antibacterial activity against Listeria monocytogenes isolate 015189074801 after 18 hrs by broth microdilution assay; assay type: functional; conditions: isolate 015189074801, 18 h; in short: as §2
[13] = system: Enterococcus faecalis; test: Antibacterial activity against Enterococcus faecalis isolate 015206179901 after 18 hrs by broth microdilution assay; assay type: functional; conditions: isolate 015206179901, 18 h; in short: as §2
[14] = system: Listeria monocytogenes; test: Antibacterial activity against Listeria monocytogenes isolate 015181840701 after 18 hrs by broth microdilution assay; assay type: functional; conditions: isolate 015181840701, 18 h; in short: as §2
[15] = system: Enterococcus faecium; test: Antibacterial activity against Enterococcus faecium CIP 103510 after 18 hrs by broth microdilution assay; assay type: functional; conditions: CIP 103510, 18 h; in short: as §3
[16] = system: Staphylococcus aureus; test: Antibacterial activity against methicillin-resistant Staphylococcus aureus isolate HT 2006-1004 after 18 hrs by broth microdilution assay; assay type: functional; conditions: isolate HT 2006-1004, 18 h
In short: (§4)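 Staphylococcus aureus reference strains and methicillin- and daptomycin-resistant isolates tested by MIC according to CLSI guidance (M100-S17), with oxacillin as control. The endpoint is the lowest concentration with no growth in all replicates versus a negative control at 18 h. Values are reported in mmol/L.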

[17] = system: Staphylococcus aureus; test: Antibacterial activity against methicillin-resistant Staphylococcus aureus LAC USA300 after 18 hrs by broth microdilution assay; assay type: functional; in short: as §4
[18] = system: Staphylococcus aureus; test: Antibacterial activity against methicillin-resistant Staphylococcus aureus isolate HT 2004-0012 after 18 hrs by broth microdilution assay; assay type: functional; conditions: isolate HT 2004-0012, 18 h; in short: as §4
[19] = system: Staphylococcus aureus; test: Antibacterial activity against daptomycin-resistant Staphylococcus aureus isolate ST 2015-0188 after 18 hrs by broth microdilution assay; assay type: functional; conditions: isolate ST 2015-0188, 18 h; in short: as §4
[20] = system: Staphylococcus aureus; test: Antibacterial activity against daptomycin-resistant Staphylococcus aureus isolate ST 2015-0989 after 18 hrs by broth microdilution assay; assay type: functional; conditions: isolate ST 2015-0989, 18 h; in short: as §4
[21] = system: Staphylococcus aureus; test: Antibacterial activity against methicillin-resistant Staphylococcus aureus isolate LY 1999-0053 after 18 hrs by broth microdilution assay; assay type: functional; conditions: isolate LY 1999-0053, 18 h; in short: as §4
[22] = system: Staphylococcus aureus; test: Antibacterial activity against methicillin-resistant Staphylococcus aureus Mu3 after 18 hrs by broth microdilution assay; assay type: functional; conditions: Mu3, 18 h; in short: as §4
[23] = system: Staphylococcus aureus; test: Antibacterial activity against methicillin-resistant Staphylococcus aureus isolate HT 2002-0417 after 18 hrs by broth microdilution assay; assay type: functional; conditions: isolate HT 2002-0417, 18 h; in short: as §4
[24] = system: Staphylococcus aureus; test: Antibacterial activity against daptomycin-resistant Staphylococcus aureus isolate ST 2014-1288 after 18 hrs by broth microdilution assay; assay type: functional; conditions: isolate ST 2014-1288, 18 h; in short: as §4
[25] = system: Staphylococcus aureus; test: Antibacterial activity against Staphylococcus aureus ATCC 25923 after 18 hrs by broth microdilution assay; assay type: functional; conditions: ATCC 25923, 18 h; in short: as §4
[26] = system: Staphylococcus aureus; test: Bactericidal activity against Staphylococcus aureus ATCC 29213 after 18 hrs by broth microdilution assay; assay type: functional
In short: (§5)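 MBC is the lowest concentration giving at least 99.9% reduction of the initial inoculum. Values are in mmol/L.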

[27] = system: Enterococcus faecalis; test: Bactericidal activity against Enterococcus faecalis ATCC 29212 after 18 hrs by broth microdilution assay; assay type: functional; in short: as §5
[28] = system: Listeria monocytogenes; test: Bactericidal activity against Listeria monocytogenes CIP 103575 after 18 hrs by broth microdilution assay; assay type: functional; in short: as §5

| Compound | MIC [2] | MIC [3] | MIC [4] | MIC [5] | MIC [6] | CMC [1] | CMC [7] | also measured |
| --- | --- | --- | --- | --- | --- | --- | --- | --- |
| CCCCCCCCCCCC(=O)OC[C@H]1O[C@H](O[C@H]2[C@H](O)[C@@H](O)C(O)O[C@@H]2CO)[C@H](O)[C@@H](O)[C@@H]1O (stereo not given in full) | – | – | – | – | – | – | 0.24 mmol/L | – |
| CCCCCCCCCCCCO[C@@H]1O[C@H](CO)C(O[C@H]2O[C@H](CO)[C@@H](O)[C@H](O)[C@H]2O)[C@H](O)[C@H]1O (single isomer, unassigned) | – | – | – | – | – | – | 0.2 mmol/L | – |
| CCCCCCCCCCCCO[C@@H]1O[C@H](CO)[C@@H](O)[C@H](O)[C@H]1O | – | – | – | – | – | – | 0.19 mmol/L | – |
| CC1(C)S[C@@H]2[C@H](NC(=O)[C@H](N)c3ccc(O)cc3)C(=O)N2[C@H]1C(=O)O [AMOXICILLIN] | – | – | 2 µM (≈ 0.731 µg/mL) | – | 2 µM (≈ 0.731 µg/mL) | – | – | MIC [8]: 250 µM (≈ 91.4 µg/mL); MIC [9]: 250 µM (≈ 91.4 µg/mL); MIC [10]: 500 µM (≈ 183 µg/mL); MIC [11]: 4 µM (≈ 1.46 µg/mL); MIC [12]: 2 µM (≈ 0.731 µg/mL); MIC [13]: 2 µM (≈ 0.731 µg/mL); MIC [14]: 2 µM (≈ 0.731 µg/mL); MIC [15]: 60 µM (≈ 21.9 µg/mL) |
| CCCCCCCCCCCC(=O)OC[C@H]1O[C@H](OC)[C@H](O)[C@@H](O)[C@@H]1O | 320 µM (≈ 120 µg/mL) | – | – | – | 80 µM (≈ 30.1 µg/mL) | – | 0.052 mmol/L | – |
| CCCCCCCCCCCCOC[C@H]1O[C@H](OC)[C@H](O)[C@@H](O)[C@H]1O | > 710 µM | – | 180 µM (≈ 65.3 µg/mL) | – | 180 µM (≈ 65.3 µg/mL) | 0.47 mmol/L | – | MIC [16]: > 710 µM; MIC [8]: 90 µM (≈ 32.6 µg/mL); MIC [9]: 20 µM (≈ 7.25 µg/mL); MIC [17]: > 710 µM; MIC [10]: 350 µM (≈ 127 µg/mL); MIC [11]: 180 µM (≈ 65.3 µg/mL); MIC [18]: > 710 µM; MIC [19]: > 710 µM; MIC [12]: 180 µM (≈ 65.3 µg/mL); MIC [13]: 180 µM (≈ 65.3 µg/mL); MIC [20]: > 710 µM; MIC [21]: > 710 µM; MIC [22]: > 710 µM; MIC [14]: 180 µM (≈ 65.3 µg/mL); MIC [23]: > 710 µM; MIC [24]: > 710 µM; MIC [25]: > 710 µM; MIC [15]: > 710 µM |
| CCCCCCCCCCOC[C@H]1O[C@H](OC)[C@H](O)[C@@H](O)[C@@H]1O | 2000 µM (≈ 669 µg/mL) | – | 500 µM (≈ 167 µg/mL) | – | 500 µM (≈ 167 µg/mL) | 0.277 mmol/L | – | MBC<=99.9 [26]: 2000 µM (≈ 669 µg/mL); MBC<=99.9 [27]: 500 µM (≈ 167 µg/mL); MBC<=99.9 [28]: 500 µM (≈ 167 µg/mL) |
| CCCCCCCCCCCCOC[C@H]1OC(O)[C@H](O)[C@@H](O)[C@@H]1O (stereo not given in full) | – | – | – | – | – | – | 0.5 mmol/L | – |

Second part, led by results:

| MIC [2] | MIC [3] | MIC [4] | MIC [5] | MIC [6] | Compound | CMC [1] | CMC [7] | also measured |
| --- | --- | --- | --- | --- | --- | --- | --- | --- |
| > 4000 µM | > 4000 µM | > 4000 µM | > 4000 µM | > 4000 µM | CCCCC[C@@H]1OC[C@H]2O[C@H](OC)[C@H](O)[C@@H](O)[C@@H]2O1 | 6.5 mmol/L | – | – |
| > 4000 µM | > 4000 µM | > 4000 µM | > 4000 µM | > 4000 µM | CCCCCCOC[C@H]1O[C@H](OC)[C@H](O)[C@@H](O)[C@@H]1O | 13.4 mmol/L | – | – |
| > 4000 µM | > 4000 µM | > 4000 µM | > 4000 µM | 2000 µM (≈ 609 µg/mL) | CCCCCCC[C@@H]1OC[C@H]2O[C@H](OC)[C@H](O)[C@@H](O)[C@@H]2O1 | 2.5 mmol/L | – | – |
| > 4000 µM | > 4000 µM | > 4000 µM | > 4000 µM | > 4000 µM | CCCC[C@@H]1OC[C@H]2O[C@H](OC)[C@H](O)[C@@H](O)[C@@H]2O1 | 82 mmol/L | – | – |
